# Compound activity (PubChem)
# CHRM4 antagonist = antagonists of human muscarinic M4 receptor (CHRM4); actives 0.73% (n = 360,000); CHO-hM4 cells, ACh EC80, Fluo-8 calcium fluorescence; P08173; inhibition, % at 3 µM;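 active = inhibition above its plate's cutoff, the mean inhibition of sample wells plus 3 SD, cut at about 27% in these data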;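 also: 0% = acetylcholine EC80 with DMSO and 100% = DMSO without agonist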
# CHRM5 antagonist = CHRM5 antagonism in calcium assay; P08912; CHO-hM5 cells, Fluo-8 calcium fluorescence, ACh EC80; inhibition, % at 3 µM; actives 0.59% (n = 360,000); AID 624040;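 active = inhibition above a per-plate cutoff, the mean of that plate's test compounds plus 3 SD, cut at about 27% in these data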;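 also: 0% = acetylcholine EC80 with DMSO and 100% = DMSO without agonist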
# Target sequence (P08912 whole entry, looked up): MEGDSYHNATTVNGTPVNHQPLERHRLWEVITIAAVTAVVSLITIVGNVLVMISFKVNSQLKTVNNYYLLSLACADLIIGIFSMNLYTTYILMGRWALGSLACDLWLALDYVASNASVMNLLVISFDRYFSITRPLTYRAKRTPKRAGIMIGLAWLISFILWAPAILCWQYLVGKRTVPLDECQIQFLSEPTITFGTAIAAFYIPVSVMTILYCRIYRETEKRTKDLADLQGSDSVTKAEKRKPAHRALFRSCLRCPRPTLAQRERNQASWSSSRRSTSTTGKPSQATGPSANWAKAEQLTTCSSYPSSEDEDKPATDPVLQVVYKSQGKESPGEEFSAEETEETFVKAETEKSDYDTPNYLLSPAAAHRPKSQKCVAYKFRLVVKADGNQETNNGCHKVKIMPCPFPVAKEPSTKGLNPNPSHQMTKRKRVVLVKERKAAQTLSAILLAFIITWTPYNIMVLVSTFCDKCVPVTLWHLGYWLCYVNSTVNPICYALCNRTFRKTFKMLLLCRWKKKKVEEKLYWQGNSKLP
# M5 ag = agonists of human muscarinic M5 receptor (CHRM5); P08912; CHO-K1 hM5 cells, Fluo-8 calcium fluorescence; 0% DMSO wells, 100% maximal acetylcholine response; activation, % at 3 µM; actives 0.19% (n = 360,000); AID 624037;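 active = activation above the run's mean over test compounds plus 3 SD, cut at about 23% in these data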;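 also: signal is peak over basal fluorescence ratio across the kinetic read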
# CHRM4 agonist = CHRM4 agonism in calcium assay | CHO-K1 hM4/Gqi5, Fluo-8 calcium fluorescence; vehicle 0%, full acetylcholine response 100% | actives 0.14% (n = 360,000) | activation, % at 3 µM | P08173;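 active = activation above the run mean over all test wells plus 3 SD, cut at about 32% in these data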;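 also: peak over basal fluorescence ratio per well then scaled between controls; 0% = DMSO wells and 100% = acetylcholine at EC100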
# M5 PAM = potentiates acetylcholine response at human M5 receptor | P08912 | CHO-K1 hM5, Fluo-8 calcium, ACh EC20 PAM; 0% = ACh EC20, 100% = ACh EC100 | activation, % at 3 µM | actives 0.3% (n = 360,000) | AID 624038;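 active = activation above the run cutoff, the mean activation of all test compounds plus 3 SD, cut at about 18% in these data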
#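 system = human M5 receptor in CHO-K1 cells | compound = one concentration, 3 µM final (nominal) | schedule = Post-acetylcholine fluorescence recording 140 s | signal = Fluo-8 calcium dye fluorescence, kinetic read | benchmarks = low control EC20 acetylcholine (0%), high control EC100 acetylcholine (100%) | repeats = singlicate, one well per test compound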
# CHRM4 PAM = potentiates acetylcholine response at human M4 receptor; P08173; CHO-K1 hM4/Gqi5, Fluo-8 calcium fluorescence, ACh EC20; 0% = ACh EC20, 100% = maximal ACh; activation, % at 3 µM; actives 0.4% (n = 360,000); AID 624126;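 active = activation above its plate's cutoff, the mean activation of sample wells plus 3 SD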
# * = called active by the depositor; ! = not active in a repeat. Only some compounds are listed: those with a hit (about 1.9% of all), similar ones and a draw of the others.
SMILES,CHRM4 antagonist,CHRM5 antagonist,M5 ag,CHRM4 agonist,M5 PAM,CHRM4 PAM
CO/N=C/c1ccc(N2CCN(C(=O)c3ccc(F)cc3)CC2)c([N+](=O)[O-])c1,55.7*,7.4,10.0,24.5,-10.7,57.1*
CC(C)(c1ccc(O)c([N+](=O)[O-])c1)c1ccc(O)c([N+](=O)[O-])c1,-15.1,11.1,-3.5,2.5,-14.6,7.9
O=c1[nH]cnc2c1ncn2C1CCC(CO)O1 (stereo unspecified),2.8,-0.2,-0.6,1.4,0.9,2.9
CN1CCS/C1=C\C=C1/SC(=S)N(CC(=O)O)C1=O,8.3,11.7,48.6*,25.8,-14.3,-0.9
CNC(=S)N(CCc1c(C)[nH]c2ccc(C)cc12)Cc1cccnc1,-3.8,5.7,0.3,1.2,-6.3,-5.7
CC(C)C1CC(CCN)(c2ccccc2)CCO1 (stereo unspecified),48.1*,7.2,-12.5,0.7,2.5,-12.6
CCCc1nnc(NC(=O)c2ccncc2)s1,1.7,-3.1,2.4,0.0,-1.8,-0.2
CCOC(=O)c1ccc(N=c2sc(C(=O)OC)cc(=O)n2CCCN2CCOCC2)cc1,52.2*!,3.0,-1.1,2.1,-7.6,-12.8
COc1ccccc1NC(=O)CSc1nncn1N,6.0,-6.2,6.0,1.3,19.3*,-1.2
O=C(NCc1cccnc1)c1ccc(S(=O)(=O)N2CCCCC2)cc1,-6.5,-5.1,1.3,4.2,1.4,8.0
CN(CC(=O)Nc1ccc2c(c1)OCO2)S(=O)(=O)c1ccc(F)cc1,1.1,-3.0,-0.9,1.8,-2.2,-3.8
N=c1c2c3c(sc2nc2n1CCCCC2)CCCCC3,28.7*,6.6,-5.9,3.5,-12.0,-23.8
O=C(CCNC(=O)c1ccco1)NNC(=O)c1ccc(Br)cc1,-7.1,-4.1,-4.0,0.7,4.7,23.1*
N#CCC(=O)N1CCN(C(c2ccccc2)c2ccccc2)CC1,5.1,11.6,-16.2,-0.6,-7.5,-7.7
NC(=O)c1c(-c2ccc(Cl)cc2Cl)csc1NC(=O)Cc1ccccc1,2.7,38.1*,-0.2,9.1,-18.6,-24.6
Fc1ccc(Nc2nnc(C(F)(F)F)s2)cc1Cl,12.4,32.0*,-2.5,10.9,-22.0,-8.3
COc1ccc(NC(=O)CSc2nnnn2C)cc1,0.9,9.5,-0.4,5.5,-0.2,0.5
Cc1ccc(C(=O)/C=C/Nc2cccc(O)c2)cc1,-2.2,18.0,-0.9,-0.8,34.8*,17.6
CCN(CC(=O)Nc1ccccc1C(F)(F)F)C(=O)CSCC(=O)Nc1cc(C)on1,-7.7,-6.6,-1.8,0.4,7.2,22.8*
CC(C)CN(CC(C)C)c1nc(N)c(C#N)c(CC#N)c1C#N,-7.9,-5.6,-5.2,-2.9,4.9,27.5*
CCn1nc(C(=O)OCc2c(C)noc2C)c2ccccc2c1=O,-1.7,8.1,-5.7,-0.1,55.6*,6.4
Cc1ccc(S(=O)(=O)N2CCN(C(=O)CCn3cncn3)CC2)cc1C,-19.3,2.6,-5.6,2.4,0.0,10.3
CCn1c(=O)n(C)c2c(=O)n(C)c(=O)n(C)c21,-10.1,3.2,-2.0,-0.6,-1.7,18.4
COc1ccc(/C=N/NC(=O)c2ccc3ccccc3c2)cc1OS(=O)(=O)c1ccc(NC(C)=O)cc1,27.9*,13.0,0.9,15.7,-16.7,-16.6
CCCc1cn(CC(C)n2c(=O)c3ccccc3n2Cc2cc(C(C)C)no2)nn1 (stereo unspecified),-4.4,0.3,2.5,2.0,2.2,0.3
SMILES,CHRM4 antagonist,CHRM5 antagonist,M5 ag,CHRM4 agonist,M5 PAM,CHRM4 PAM
CCCN1CN(Cc2ccccc2)CC2=C1CC(C)(C)CC2=O,-0.5,-16.3,-1.6,0.7,7.3,6.4
CCOC(=O)C1=C(Cc2ccc(Cl)cc2)C(=O)c2ccccc2C1=O,35.3*,17.9,11.7,14.3,1.7,-5.0
CCCc1ncc(C(O)(c2ccccc2)c2ccccc2)n1C,62.5*,58.5*,-10.7,2.3,-20.0,-17.9
CC1(C)CC(=O)C(N=Nc2cccc(S(=O)(=O)N3CCOCC3)c2)=C(O)C1,-8.0,1.3,-18.1,2.8,-1.7,25.4*
Cc1nn(CCOc2ccccc2)c(=O)n1-c1c(F)cccc1F,30.7*,-4.1,0.4,1.6,1.5,31.5*
CC(C)CNC(=O)NC(=O)COc1ncnc2sccc12,11.9,5.6,1.9,1.1,-4.0,28.2*
C=CCNC(=O)c1c(O)c2cccc3c2n(c1=O)CCC3,21.6,25.2,5.7,5.7,42.9*,15.7*
CN1CSC2=C(C#N)C(c3cccc(OCc4ccccc4)c3)CC(=O)N2C1 (stereo unspecified),-15.0,-5.7,39.9*,5.2,-17.5,-0.6
Cc1ccc(S(=O)(=O)N2CCCCC2)cc1C(=O)NCCN1CCOCC1,-8.8,-2.0,-0.7,0.4,7.3,4.0
Cn1c(-c2ccc3c(c2)OCO3)cnc1NCc1ccccc1Cl,50.4*,21.6,-9.6,0.7,-15.0,-26.2
Cc1ccc(NC(=O)COC(=O)Cn2cnc3c2c(=O)n(C)c(=O)n3C)cc1,-15.2,1.0,3.5,1.6,-5.8,4.5
CC(/C=N/n1c(-c2ccc(Cl)cc2)n[nH]c1=S)=C\c1ccco1,1.8,1.6,2.4,0.1,-3.5,-0.3
O=C(O)CCN1C(=O)C2C3C=CC(C3)C2C1=O (stereo unspecified),9.2,-1.5,-0.9,0.4,1.5,-2.6
CCCCCCCCNC(CO)(CO)CO,-7.7,-1.6,1.3,0.4,11.9,5.9
COC(=O)C1=CN(Cc2cccs2)C=C(C(=O)OC)C1c1cccc(Cl)c1,7.6,9.5,-10.1,-1.2,-21.0,-6.7
O=C(CCc1nc2ccccc2c(=O)[nH]1)N1CCN(C/C=C/c2ccccc2)CC1,4.2,28.0*,-0.7,13.7,-16.2,-22.9
CCc1nnc(NC(=O)CCC(=O)N2CCN(Cc3ccc(OC)c(F)c3)CC2)s1,2.2,-0.2,-3.2,3.0,2.4,-4.6
CCCS(=O)(=O)NC(=O)C1(C)CCCN(C(=O)c2cccc(C(F)(F)F)c2)C1 (stereo unspecified),-4.6,11.0,1.4,1.5,-4.1,9.9
CC(NC(=O)CCNS(=O)(=O)c1ccccc1)c1ccccc1 (stereo unspecified),9.7,5.0,-5.1,0.3,-1.4,21.8*
